Inhibition and IC50 data for five compounds are collected here from ChEMBL document CHEMBL1126568, “Nucleosides and nucleotides. 122. 2'-C-cyano-2'-deoxy-1-beta-D-arabinofuranosylcytosine and its derivatives. A new class of nucleoside with a broad antitumor spectrum” (J Med Chem, 1993).

Experiment [1] is described as follows: Percent inhibition against human oral epidermoid carcinoma KB cells at 100 ug/mL. In kind it is functional. A digest of the protocol:
(§1)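 MTT growth assay: 2 × 10³ cells/well exposed to compound or left untreated for 72 h. MTT then added for 4 h more; formazan dissolved in DMSO and OD read at 540 nm. % inhibition = [1 − OD sample/OD control] × 100. IC₅₀ (μM) is the concentration giving 50% growth inhibition. Single-concentration inhibition measured at 100 μg/mL.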

In experiment [2] the test system is L1210. Put plainly: Percent inhibition against murine leukemia L1210 at 100 ug/mL. The following applies: Mus musculus. The format is functional. The essentials:
as §1

The next experiment deals with SW48. Put plainly: Tested in vitro against SW-48 human colon adenocarcinoma. In kind it is functional, cell-based. A digest of the protocol: as §1
In the next experiment the test system is MCF7. Put plainly: Tested in vitro against MCF-7 human breast adenocarcinoma. In kind it is functional, cell-based. The essentials: as §1
Experiment [3] can be described thus: Tested in vitro inhibitory activity against human oral epidermoid carcinoma KB cells. The format is functional, cell-based. The essentials:
as §1

The next experiment has as its system MKN-45. Put plainly: Tested in vitro against MKN-45 human stomach adenocarcinoma. The format is functional, cell-based. The following applies: MKN-45, Stomach. A digest of the protocol:
as §1

The next experiment deals with ST-KM-1. Put plainly: Tested in vitro against ST-KM human stomach adenocarcinoma. In kind it is functional, cell-based. The conditions noted are these: ST-KM-1, Stomach. The essentials: as §1
The next experiment deals with COLO 320. The experiment in a line: Tested in vitro against colo-320 human colon adenocarcinoma. The conditions noted are these: COLO 320, Colon. In kind it is functional, cell-based. The essentials: as §1
The test system of a further experiment is HT-1080. Put plainly: Tested in vitro against HT1080 cell line human fibrosarcoma. The format is functional, cell-based. A digest of the protocol:
as §1

Another experiment concerns HOS-TE85. The experiment in a line: Tested in vitro against MNNG/HOS cell line human osteosarcoma. In kind it is functional, cell-based. The essentials: as §1
The subject of another experiment is PC-8. Put plainly: Tested in vitro against PC-8 human lung adenocarcinoma. The format is functional, cell-based. The essentials: as §1
Experiment [4] concerns L1210. The experiment in a line: Tested in vitro inhibitory activity against murine leukemia L1210. In kind it is functional, cell-based. The conditions noted are these: Mus musculus. A digest of the protocol: as §1
The subject of another experiment is PC-9. Put plainly: Tested in vitro against PC-9 human lung adenocarcinoma. The format is functional, cell-based. A digest of the protocol:
as §1

The test system of experiment [5] is KATO III stomach cancer cell line. Put plainly: Tested in vitro against KATO-III human stomach adenocarcinoma. In kind it is functional, cell-based. A digest of the protocol:
as §1

In the next experiment the test system is PC-13. The experiment in a line: Tested in vitro against PC-13 human lung large cell carcinoma. In kind it is functional, cell-based. The essentials:
as §1

The test system of a further experiment is OST. The experiment in a line: Tested in vitro against OST human osteosarcoma. In kind it is functional, cell-based. The essentials:
as §1

For a further experiment, the system named is KKLS. Put plainly: Tested in vitro against KKLS human stomach adenocarcinoma. The format is functional, cell-based. The essentials: as §1
The subject of another experiment is A-375. Put plainly: Tested in vitro against A-375 cell line human melanoma. The format is functional, cell-based. The essentials: as §1
A further experiment relates to QG-95. The experiment in a line: Tested in vitro against QG-95 human squamous cell carcinoma. In kind it is functional, cell-based. A digest of the protocol: as §1

What is called inhibition is the change of the read-out against control, counted positive when it falls. As for `Cc1cn([C@@H]2O[C@H](CO)C(O)[C@@H]2C#N)c(=O)[nH]c1=O` (some centres not stated), the results for the inhibition at 100 µg/mL (in experiment [1]; in the experiment on L1210 [2]) were -6% and 6.7%, respectively.

Usually IC50 stands for the concentration that inhibits the measured activity by half. The low end stands for greater potency in that assay, the high end for weaker potency in that assay. For `N#C[C@H]1[C@H](O)[C@@H](CO)O[C@H]1n1cnc2c(N)ncnc21`, the IC50 is above 360 µM with SW48; above 360 µM in the experiment on MCF7; 163 µM in experiment [3]; above 360 µM in the experiment on MKN-45; above 360 µM in the experiment with ST-KM-1; above 360 µM in the experiment with COLO 320. Further, the IC50 was above 360 µM in the experiment on HT-1080; above 360 µM in the experiment with HOS-TE85; above 360 µM with PC-8; 5.8 µM with L1210 [4]; above 360 µM in the experiment with PC-9; above 360 µM in [5]. Further, the IC50 with PC-13 is above 360 µM; in the experiment with OST, above 360 µM; with KKLS it was above 360 µM; in the experiment on A-375, 308 µM; in the experiment with QG-95, above 360 µM.

Regarding `CC(=O)Nc1ccn([C@@H]2O[C@H](CO)[C@@H](O)[C@@H]2C#N)c(=O)n1`, the IC50 amounted to 230 µM in [3] and 25.3 µM in the experiment on L1210 [4].

In the case of `CC(=O)Nc1ccn([C@@H]2O[C@H](CO)C=C2C#N)c(=O)n1`, the IC50 in experiment [3] amounted to 97.8 µM; with L1210 [4] it was 68.8 µM.

For the compound `Nc1ccn([C@@H]2O[C@H](CO)[C@@H](O)[C@@H]2O)c(=O)n1` [CYTARABINE], the IC50 in the experiment on SW48 is above 410 µM; with MCF7 it was 0.62 µM; in experiment [3] it was 2.3 µM; in the experiment with MKN-45, 57.6 µM; in the experiment with ST-KM-1 it was above 410 µM; with COLO 320 it was 0.04 µM. The IC50 is 1.1 µM in the experiment with PC-8; 0.05 µM in the experiment with L1210 [4]; above 410 µM in experiment [5]; above 410 µM in the experiment on PC-13; above 410 µM with OST; above 410 µM in the experiment on KKLS. For the same compound, the IC50 in the experiment with A-375 and in the experiment with QG-95 was above 410 µM throughout.
